Published values from different studies.
Protocols differ between the studies behind these lines.

COc1cccc(OC)c1-c1nc(C(=O)N[C@@H](CC(C)C)C(=O)O)cn1-c1cccc2ccccc12  solubility (aqueous buffer; pH 7.4): > 145 µg/mL
CCCn1nc(C(=O)N2CCCCC2)c2c1CCC(NCc1ccc(N3CCCCC3)cc1)C2 (stereo not shown)  solubility (PBS; 16 h, pH 7.4): 463 µM
Cc1cc2[nH]c(-c3cc(F)cc(F)c3)nc2c(N2CCC(CN3CCN(C)CC3)CC2)n1  solubility (shake flask; aqueous buffer; pH 6.5): > 200 µM
CC#Cc1cncc(-c2ccc3c(c2)[C@@]2(N=C(C)C(N)=N2)[C@]2(CC[C@H](OC)CC2)C3)c1  solubility (simulated gastric fluid; 25 °C, acidic): > 10000 µg/mL
CNC(=O)c1ccc(N(Cc2ccc(C3CCCCC3)cn2)C(=O)[C@H]2CCN2S(=O)(=O)c2c(F)c(F)c(F)c(F)c2F)cc1O  solubility (simulated intestinal fluid): 131 µg/mL
O=C(c1ccccn1)N(Cc1cccs1)C1(C(=O)NC2CCCCC2)CCCCC1  solubility (aqueous buffer; pH 7.4): 6.5 µg/mL
c1ccc(CNc2nc(N3CCOc4ccccc43)nc3ccccc23)cc1  solubility (aqueous buffer; pH 5): 25.2 µg/mL
Cl.c1ccc(Cn2c(N3CCNCC3)nc3cc(-c4cc[nH]n4)ccc32)cc1  solubility (shake flask; aqueous buffer; 20 h, pH 6.5, 25 °C): 195 µM
CC(=O)c1cccc(OCc2cc(C(=O)N(C)[C@@H](C)c3ccccn3)no2)c1  solubility (PBS): 96 µM
O=C(NCCN1CCCC1)c1cc(-c2ccc(CN3CCOCC3)cc2)nc2ccc(F)cc12  solubility (simulated gastric fluid; 4 h, pH 2, 37 °C, acidic): > 6490 µM
CN(CCOc1ccc(CC2SC(=O)NC2=O)cc1)c1ccccn1 (stereo not shown)  solubility (aqueous buffer; pH 7.4): ≥ 144 µM
Cl.Clc1ccc2c(nc(N3CCNCC3)n2Cc2ccccc2)c1-c1ccncc1  solubility (shake flask; aqueous buffer; 20 h, pH 6.5, 25 °C): 200 µM
COc1cc(OC)cc(N(CCNC(C)C)c2ccc3ncc(-c4cnn(C)c4)nc3c2)c1  solubility (aqueous buffer; pH 9.61): 1 µg/mL
COc1cc2ncnc3c2cc1OCCOCCOc1cc(F)c(Cl)cc1N3  solubility (HPLC; aqueous buffer; 24 h): 0.131 to 0.174 µg/mL
NCCCCNc1nc2cc(Cl)ccc2n1Cc1ccccc1  solubility (shake flask; aqueous buffer; 20 h, pH 6.5, 25 °C): ≥ 200 µM
CN1CCN([C@H]2CC[C@@H](Nc3nccc4[nH]c(-c5cc(F)cc(F)c5)nc34)CC2)CC1  solubility (shake flask; aqueous buffer; pH 6.5): > 200 µM
CCc1nc2nc(C)cc(Nc3ccc(S(F)(F)(F)(F)F)cc3)n2n1  solubility (nephelometry; aqueous buffer; pH 6.5): 34 to 66 µM
Cc1cc(F)cc(Nc2nc(NCc3ccccc3)c3ccccc3n2)c1  solubility (aqueous buffer; pH 6.2): < 0.01 µg/mL
O=C(Nc1ccc(S(=O)(=O)N2CCC(Cl)CC2)cc1)c1ccc([N+](=O)[O-])o1  solubility (aqueous buffer; pH 5): 3.8 µg/mL
Cc1c(F)cccc1Nc1nc(NCc2ccccc2)c2ccccc2n1  solubility (aqueous buffer; pH 5): 8.4 µg/mL
O=C(Nc1c2c(cc3c1CCC3)CCC2)NS(=O)(=O)/C=C/c1nccs1  solubility (water; 24 h, 37 °C): 11.2 µg/mL
CCc1nc2nc(C)cc(Nc3cccc(Cl)c3)n2n1  solubility (nephelometry; aqueous buffer; pH 6.5): 170 to 350 µM
CCOC(=O)c1ccc(O)cc1  solubility (PBS; pH 7.4): 1210 µg/mL
Cc1ccc(S(=O)(=O)NCc2ccc(C(=O)NCCN(Cc3ccccc3)C(C)C)cc2)cc1  solubility (aqueous buffer; pH 5): 0.47 µg/mL
OCCOc1cccc2c(NCc3ccccc3)nc(N3CCOc4ccccc43)nc12  solubility (aqueous buffer; pH 6.2): 0.48 µg/mL
COC(=O)[C@H]1[C@H]2C[C@@H]3c4[nH]c5cc(OC)ccc5c4CCN3C[C@H]2C[C@@H](OC(=O)c2cc(OC)c(OC)c(OC)c2)[C@@H]1OC  solubility (shake flask; PBS; 24 h, pH 6.5, 25 °C): < 5 µM
Clc1cccc(Nc2nc(NCc3cccc(Br)c3)c3ccccc3n2)c1  solubility (aqueous buffer; pH 6.2): 0.02 µg/mL
N=C(N)NCc1ccc(NC(=O)c2ccc(C(=O)Nc3ccc(C4=CCN(C(=N)N)CC4)cc3)cc2)cc1  solubility (shake flask; aqueous buffer; pH 7.4): 171 µg/mL
CN(C)CCCN1c2ccccc2Sc2ccc(Cl)cc21  solubility (FaSSIF; 24 h, pH 7.4, 37 °C): 810 µg/mL
COc1ccc2cc(-c3nn(C(C)(C)C)c(N)c3C(N)=O)cnc2c1  solubility (PBS; pH 6.5, 25 °C): > 100 µM
COc1cccc2c(NCc3ccccc3)nc(NCc3ccccc3)nc12  solubility (aqueous buffer; pH 6.2): 1 µg/mL
CCc1nc2ccc(Cl)cn2c1C(=O)NCc1ccc(N2CCC(c3ccc(OC(F)(F)F)cc3)CC2)cc1  solubility (PBS): 61 µM
CCCCCCCCN1CCCC1=O  solubility (PBS; 48 h, pH 7.4, 25 °C): 4800 µM
CCOc1ccc2cc(-c3nn(C4CCCCC4)c(N)c3C(N)=O)ccc2n1  solubility (PBS; pH 6.5, 25 °C): 88.9 µM
CS(=O)(=O)c1ccc2c(c1)nc(C1CCNCC1)n2Cc1ccccc1.Cl  solubility (shake flask; aqueous buffer; 20 h, pH 6.5, 25 °C): 200 µM
c1ccc(CNc2nc(N3CCNc4ccccc43)nc3ccccc23)cc1  solubility (aqueous buffer; pH 7.4): 0.02 µg/mL
CCOc1nc2nc(C)cc(Nc3ccc(C(F)(F)F)cc3)n2n1  solubility (nephelometry; aqueous buffer; pH 6.5): 19 to 37 µM
CC[C@H](C)[C@H](NC(=O)[C@H](Cc1ccccc1)NC(=O)[C@H](Cc1ccc(O)cc1)NC(=O)[C@@H]1CCCN1C(=O)[C@@H](N)Cc1ccc(O)cc1)C(=O)N1CCC[C@H]1C(=O)N[C@@H](CC(C)C)C(=O)NCC(=O)NCC(=O)NCC(=O)N[C@@H](CCC(=O)O)C(=O)N[C@H](C(=O)N[C@@H](CC(N)=O)C(=O)N[C@@H](CC(C)C)[C@@H](O)CC(=O)N[C@H](C(=O)N[C@@H](C)C(=O)N[C@@H](CCC(=O)O)C(=O)N1CCC[C@@H]1C(=O)N[C@@H](CCCCNC(=O)CCC(=O)O[C@H]1CC[C@@]2(C)C(=CC[C@H]3[C@@H]4CC[C@H]([C@H](C)CCCC(C)C)[C@@]4(C)CC[C@@H]32)C1)C(N)=O)C(C)C)C(C)C  solubility (aqueous buffer; pH 6.5): < 1 µg/mL
Cc1cccc(C(=O)Nc2cccc(NC(=O)c3ccccc3)c2)c1  solubility (PBS; pH 7.4): 0.82 µM
CN1CCN(C[C@H]2CCCN(c3nccc4[nH]c(-c5cc(F)cc(F)c5)nc34)C2)CC1  solubility (shake flask; aqueous buffer; pH 6.5): > 200 µM
COc1cccc(OC)c1-c1nc(C(=O)N[C@@H](CC(C)C)C(=O)O)cn1-c1ccnc2cc(Cl)ccc12  solubility (aqueous buffer; pH 6.2): > 52 µg/mL
CCn1c(-c2nc3ccc(C(=O)N4CCCC(N)C4)cc3n2C)cc2ccccc21 (stereo not shown)  solubility (aqueous buffer): 243 µM
COCc1nc2nc(C)cc(Nc3ccc(S(F)(F)(F)(F)F)cc3)n2n1  solubility (nephelometry; aqueous buffer; pH 6.5): 63 to 130 µM
CC(C)(C)n1nc(-c2cnc3cc(OC4CCC4)ccc3c2)c(C(N)=O)c1N  solubility (PBS; pH 6.5, 25 °C): 3.7 µM
COCCOCCOCc1n(Cc2ccc3ccccc3n2)c2ccccc2[n+]1Cc1ccc2ccccc2n1.[Cl-]  solubility (water): > 40000 µg/mL
Cc1ccc(-c2ccccc2C(=O)Nc2c(C)cccc2C(=O)O)cc1  solubility (shake flask; aqueous buffer; 24 h, pH 6.5, 25 °C): 175 µM
OCc1n(Cc2ccc3ccccc3c2)cc[n+]1Cc1ccc2ccccc2c1.[Br-]  solubility (water): < 500 µg/mL
Nc1cccc(S(=O)(=O)N2CCN(S(=O)(=O)c3ccc4c(c3)OCCO4)CC2)c1  solubility (aqueous buffer): 4.1 µg/mL
CCCCOC(=O)c1ccc(N)cc1  solubility (PBS; pH 7.4): 226 µg/mL
CC[C@H](C)[C@H](NC(=O)[C@H](CCCNC(=N)N)NC(=O)[C@H](CCC(=O)O)NC(C)=O)C(=O)N[C@H]1CSSC[C@@H](C(=O)N[C@H](C(N)=O)[C@@H](C)O)NC(=O)[C@H](CCCNC(=N)N)NC(=O)[C@H](Cc2c[nH]cn2)NC(=O)[C@H](C)NC(=O)CNC(=O)[C@H](Cc2c[nH]c3ccccc23)NC(=O)[C@H](CC(=O)O)NC(=O)[C@H](CCC(N)=O)NC(=O)[C@H](Cc2c[nH]c3ccccc23)NC(=O)[C@H](C(C)C)NC1=O  solubility (PBS; pH 7.4): 4290 µg/mL
COCc1nn(Cc2ccc(Cn3ccccc3=O)cc2)cc1C(=O)NCc1c(F)ccc(OC)c1F  solubility (FaSSIF; 4 h, pH 6.5): 9 µg/mL
Cc1ccc(Nc2nc(NCc3ccccc3)c3ccccc3n2)cc1F  solubility (aqueous buffer; pH 5): 0.13 µg/mL
O=C(Nc1cc(F)c(F)c(F)c1)c1ccc(F)c(S(=O)(=O)NCc2cccc(B(O)O)c2)c1  solubility (aqueous buffer; pH 2): 174 µg/mL
COc1cc(NC(=O)c2ccc(C3=CCN(C(=N)N)CC3)c(F)c2)ccc1C1=CCN(C(=N)N)CC1  solubility (shake flask; aqueous buffer; pH 7.4): 1210 µg/mL
CCOc1ccc2cc(-c3nn(CC4CC4)c(N)c3C(N)=O)ccc2n1  solubility (PBS; pH 6.5, 25 °C): 10.9 µM
